Hsp70 activator: Hsp70 transcriptional activation, primary screen; HeLa Hsp70 promoter luciferase reporter, luminescence; scaled: vehicle 0, proteasome-inhibitor control 100%; activation, % at 10 µM; 200,000 tested, 0.04% active; AID 1203;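 active means activation above the mean across all tested compounds plus 3 SD, cutoff set per campaign, cut at about 5.5% in these data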;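 further: 100% = MG132 at 30 µM as the positive control and 0% = DMSO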
MDM2 E3 inh: inhibitors of human Mdm2 E3 ubiquitin ligase; AID 1230; 210,000 tested, 0.11% active; cell-based MDM2 ubiquitination luciferase reporter, 2 h; 0 = plate control, 100 = twice control, blank-subtracted; signal enhancement, % at 5 µM; Q00987;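 active means signal enhancement of 30% or more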;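 further: luminescence tracks abundance of the self-degrading MDM2-luciferase fusion protein; higher signal means inhibition of MDM2 E3 ligase activity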
Target sequence (Q00987 whole entry, looked up, the tested form may be a part): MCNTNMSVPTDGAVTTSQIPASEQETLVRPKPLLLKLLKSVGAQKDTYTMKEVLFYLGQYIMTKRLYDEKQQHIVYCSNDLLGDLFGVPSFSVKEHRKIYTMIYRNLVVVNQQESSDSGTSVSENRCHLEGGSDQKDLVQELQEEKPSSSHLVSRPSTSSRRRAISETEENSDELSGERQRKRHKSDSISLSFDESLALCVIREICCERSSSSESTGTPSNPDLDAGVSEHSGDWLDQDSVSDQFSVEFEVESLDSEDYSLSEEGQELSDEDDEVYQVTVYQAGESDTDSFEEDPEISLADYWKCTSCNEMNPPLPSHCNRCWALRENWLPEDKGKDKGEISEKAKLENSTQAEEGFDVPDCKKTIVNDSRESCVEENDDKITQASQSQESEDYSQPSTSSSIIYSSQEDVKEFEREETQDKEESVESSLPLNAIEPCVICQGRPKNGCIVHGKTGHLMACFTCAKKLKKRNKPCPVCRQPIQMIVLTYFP
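System: stable MDM2–luciferase fusion reporter cells / Input: 2000 cells seeded into each well / Schedule: 4 h settle plus 2 h compound, 37 °C / Compound: single-point 5 µM / Buffer or medium: cells held in DMEM / Benchmarks: control and blank well means / Evaluation: percent signal gain over controls, blank-subtracted / Measured by: luciferase luminescence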
HSF1 inhib: HSF1 inhibition. NIH3T3-HGL HSE-luciferase, MG132-induced, luminescence 8 h; hits give low values. activity change, negative = inhibition, % at 7.5 µM (by protocol). 300,000 tested, 0.77% active. AID 2098;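 active means more than half of replicate wells show activity change below -50%, luminescence cut by over half; inconclusive means some wells, but at most half, below -50%; inactive means no replicate well below -50%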;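 further: luciferase reports HSF-1 transcriptional activity via heat shock element; 0% = median of DMSO wells and -100% = zero luminescence signal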
HSV replic up: increases HSV replication in cells; maximum fold increase; 220,000 tested, 0.005% active; HSV replication augmentation in cells, fold increase; AID 1956; in the data active means maximum fold increase above about 1.5; inconclusive means no clear call, values can overlap the other calls; tested in PC3 cells
Rad51 HR inh: Rad51 (human) homologous recombination inhibition; Q06609; hRad51 DNA strand exchange, fluorescence dequenching; inhibition, % at 10 µM; 200,000 tested, 0.085% active; AID 1385;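 active means inhibition above 40% at the single screening dose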;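 further: 0% = DMSO control wells and 100% = blanks with heterologous ssDNA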
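Test system – preformed human Rad51 ssDNA filaments · Reagent – Donor/quencher-labelled 47-bp dsDNA substrate · Incubation – 37 °C 15-min filament assembly, 30-min compound preincubation, 15-min exchange · Signal – FRET fluorescence dequenching, excitation 485 nm, emission 520 nm · Read-out – percent inhibition from fluorescence, normalised to plate control and blank means · Benchmarks – plate control and blank wells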
HSF1 activator: increases HSF-1 driven luciferase reporter signal. NIH3T3-HGL HSF-1 luciferase reporter, MG132, 8 h; 100% = twice DMSO control signal. activation, % at 9 µM. 300,000 tested, 1.7% active. AID 504408;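 active means mean replicate activation of at least 50% with a set share of replicates each reaching 50%; inconclusive means only one of those two conditions met; inactive means mean below 50% and too few replicates reaching it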;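 further: 0% = median of the neutral control wells and 100% = twice that signal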
Active calls of the source: *; i = inactive; u = inconclusive; x = no result shown. In the library only some 2.6% were active in any assay of this set; here they are far more common.

SMILES | Hsp70 activator | MDM2 E3 inh | HSF1 inhib | HSV replic up | Rad51 HR inh | HSF1 activator
Cc1ccc(S(=O)(=O)c2c(C)cc(C)nc2N2CCOCC2)cc1 | -0.4 | -2.0 | -5.2 | i | -0.2 | 5.3
Cc1ccc2cc(CN(Cc3nnnn3Cc3ccco3)CC3CCCO3)c(=O)[nH]c2c1C (configuration not stated) | -0.1 | -9.3 | -12.5 | i | 0.8 | 1.9
COc1ccc(C(=O)NC(=S)NCc2cccnc2)cc1Br | -0.2 | -2.9 | 6.3 | i | -0.1 | 9.3
CCN(CC)c1ccc(NC(=O)CCCOc2cccc(C)c2)cc1 | -0.3 | -1.9 | -1.7 | i | 41.5* | -5.1
COc1ccc(-c2cc(C(=O)Nc3ccc(C)c(N)c3)c3ccccc3n2)cc1 | x | x | 21.3 | x | x | 74.1*
CCN(c1ccc(OC)cc1)c1ncnc2nc[nH]c12 | -0.1 | -14.9 | -63.9* | i | 0.2 | -71.5
O=C(CCSc1ccc(Cl)cc1)N1CCCCCC1 | -0.2 | -12.5 | 75.3 | i | 1.6 | 107.4*
Cc1nc(NC(=O)CSC2=NCCS2)sc1C(=O)N(C)C | x | x | -1.2 | x | x | -7.0
O=[N+]([O-])c1ccc(N=NN(CCO)CCO)cc1 | 0.2 | -5.0 | -5.9 | x | x | 2.9
COc1ccc(N2C(=O)/C(=C\c3ccco3)N=C2SCC(=O)NC(C)C)cc1Cl | -0.5 | -7.7 | 15.8 | i | -13.3 | 31.1
O=C(CSc1nc(C2CC2)nc2c1cnn2-c1ccccc1)Nc1c[nH]c(=O)[nH]c1=O | -0.1 | -10.4 | -2.0 | i | -12.7 | -6.9
O=C(C1CCCN(Cc2cccc(Cl)c2)C1)N1CCCCC1 (configuration not stated) | x | x | -2.1 | x | x | -5.2
OCC1(Cc2cccc(C(F)(F)F)c2)CCN(Cc2cc3ccccc3o2)CC1 | 0.0 | -7.9 | 43.4 | i | 11.7 | 89.1*
Oc1ccc2ccccc2c1CN1CCN(c2ccccc2)CC1 | -0.5 | -16.2 | 293.6 | i | -1.8 | 374.8*
CC(C)Cn1c(N)c(C(=O)COC(=O)C2CC(=O)N(Cc3ccccc3Cl)C2)c(=O)n(C)c1=O (configuration not stated) | -0.3 | -21.6 | -3.0 | i | -1.8 | 9.6
CC[C@H](C)NC(=O)c1ccc(Cn2c(=S)[nH]c3c([nH]c4ccc(OC)cc43)c2=O)cc1 | 0.3 | -7.5 | -57.6* | i | -3.1 | -57.9
Nc1nc2ccccc2n1/N=C/c1ccc([N+](=O)[O-])s1 | -0.1 | -23.3 | 57.5 | i | -2.3 | 99.2*
CCc1noc(C)c1C(=O)N1CCN(S(=O)(=O)c2ccc(Br)cc2)CC1 | x | x | 7.4 | x | x | -7.6
Cc1ccc(NC(=S)N(Cc2ccc(Cl)cc2)Cc2ccc(C(=O)O)cc2)cc1Cl | -0.2 | -15.2 | 52.3 | i | -58.0 | 73.9*
CCOC(=O)c1cn[nH]c1C(F)(F)F | x | -8.0 | 25.8 | i | 9.3 | 56.9*
O=[N+]([O-])c1cc(Oc2cccnc2)cc([N+](=O)[O-])c1 | -0.6 | -5.0 | 8.5 | i | -7.5 | -0.9
CCOC(=O)Cc1csc(NC(=O)Cc2cccs2)n1 | -0.2 | 4.8 | 7.9 | i | -0.9 | 6.1
Cc1ccc(S(=O)(=O)/C(=C/Cl)NC(=O)c2ccccc2)cc1 | -0.3 | 8.6 | 62.1 | i | 10.7 | 90.5*
O=C(NCCN1CCN(S(=O)(=O)c2ccc(F)cc2)CC1)C(=O)NCc1ccccc1 | x | x | 6.1 | x | x | -12.3
COc1ccc(C2=NOC(C(=O)Nc3c(C)n(C)n(-c4ccccc4)c3=O)C2)cc1OC (configuration not stated) | -0.1 | -8.9 | -73.4* | i | -2.6 | -79.5
SMILES | Hsp70 activator | MDM2 E3 inh | HSF1 inhib | HSV replic up | Rad51 HR inh | HSF1 activator
C/C=C1\COC(C(=O)NCCN2CCCC2)(C(F)(F)F)C=C1C=C1CCCCC1 (configuration not stated) | x | x | -4.2 | i | -3.8 | 0.1
COc1cccc(/C=C/C(=O)NCc2ccc3c(c2)OCO3)c1 | x | x | -84.9* | x | x | -87.2
CC1=NNC(=O)C1CCC(=O)N/N=C/C(Br)=C/c1ccccc1 (configuration not stated) | -0.3 | -0.3 | 66.5 | i | 0.6 | 88.0*
CCOC(=O)c1cccc(NC(=O)CC2Oc3ccccc3NC2=O)c1 (configuration not stated) | x | x | -1.3 | x | x | -9.1
O=C(CCCCCNC(=O)c1ccccc1Br)N=Nc1c(O)[nH]c2ccccc12 | -0.4 | -12.5 | -1.8 | i | 4.5 | 8.2
CC1=C(C(=O)Nc2ccccn2)C(c2ccc(Cl)cc2)NC(=S)N1 (configuration not stated) | -0.2 | -6.9 | 25.0 | i | 6.3 | 63.9*
COc1cc(/C=C/C(=O)c2ccc3c(c2)OCCO3)cc(Br)c1OCC(=O)N(C)C | x | x | 190.9 | x | x | 243.1*
Oc1c(C2=NCCNC(C(F)(F)F)=C2)ccc2ccccc12 | 0.6 | -15.7 | 61.1 | i | 10.8 | 81.1*
Cc1ccc(NC(=O)Nc2ccc(Cl)cn2)cc1 | 0.4 | -1.0 | 40.2 | i | 1.8 | 77.3*
Fc1ccc(NC(=S)N/N=C/c2ccc(F)c(F)c2)cc1 | 0.1 | -8.6 | 25.7 | i | -10.7 | 38.5
COc1ccccc1C(=O)NCCCNC(=O)c1ccccn1 | x | x | 31.1 | x | x | 79.4*
CN1CCN(CCc2nc3cc(NC(=O)COc4ccccc4)ccc3n2C)CC1 | 0.0 | -6.8 | 25.6 | x | x | 27.7
O=C(N/N=C/c1cc([N+](=O)[O-])ccc1Cl)c1cc(-c2ccccc2)nc2ccccc12 | x | x | 3.0 | i | 2.0 | 8.6
Cc1ccc(C)n1-c1ccc(C(=O)NN)cc1 | -0.5 | -18.1 | -2.4 | i | 0.5 | 7.4
O=C(c1nnsc1S(=O)c1ccc(Cl)cc1)N1CCOCC1 (configuration not stated) | 0.4 | -28.3 | 193.9 | i | 1.2 | 267.1*
COc1cccc(C(=O)Nc2ccc(NC(=O)C3C4C=CC(C4)C3C(=O)O)cc2)c1 (configuration not stated) | x | x | 39.3 | x | x | 44.0
COc1ccc2c(COC(=O)c3n[nH]c4ccccc34)cc(=O)oc2c1 | 0.4 | -16.8 | 48.8 | i | -6.9 | 63.2*
Cc1ccc(N=C2SC(C(=O)NCCc3ccccc3)CC(=O)N2C)cc1C (configuration not stated) | -0.3 | -22.4 | 17.7 | i | 8.7 | 69.8*
COc1ccc(COC(=O)CCNC(=O)c2ccc(Cl)cc2)cc1 | x | x | 3.7 | x | x | -14.7
O=C(Nc1cccc(Cl)c1)N1CCC(CO)(CCOc2ccccc2)CC1 | 0.1 | 1.2 | 59.6 | i | -14.5 | 94.8*
CC1=C(Sc2nc3ccccc3[nH]2)C(=O)NC(C)(C)C1 | 0.0 | -8.2 | 13.8 | i | 0.6 | 60.3*
O=C(Nc1ccc([N+](=O)[O-])cc1)C(=O)Nc1cccc(C(=O)O)c1 | x | -84.9 | -70.8* | i | 3.0 | -76.5
CCC1=[N+](CC(=O)c2ccc(C)cc2)CCn2cccc21 | -0.1 | -11.9 | 32.1 | i | 5.9 | 50.9*
CCCCNC(=O)c1ccc(Cn2c(=S)[nH]c3c([nH]c4ccc(OC)cc43)c2=O)cc1 | -0.3 | 2.2 | -70.7* | i | -4.2 | -70.9
O=C(COc1ccc(Cl)cc1)N1CCCC1 | 0.1 | x | -71.3* | i | 2.7 | -73.3
COc1ccc2c(COC(=O)CCS(=O)(=O)c3ccccc3)cc(=O)oc2c1 | -0.1 | 21.1 | 2.0 | i | -10.3 | -22.0
O=C(NCC(c1ccco1)N1CCCCC1)c1ccc2c(c1)S(=O)(=O)c1ccccc1C2=O (configuration not stated) | -0.2 | -15.6 | -8.2 | x | -4.3 | -9.8

Compound activity as filed in PubChem BioAssay.
